ChEMBL document CHEMBL1139843, “Novel sulfamide analogs of oleoylethanolamide showing in vivo satiety inducing actions and PPARalpha activation” (J Med Chem, 2007)
Active and inactive are the calls of the source. The rule behind the calls is not given here.

Legend:
[1] = biological target: T1, Peroxisome proliferator-activated receptor alpha (Homo sapiens) (UniProt Q07869); experiment: Agonist activity at human PPARalpha expressed in MCF7 cells transfected with co-activator TIF2 by luciferase reporter gene assay at 1 uM; format: functional, cell-based
T1 sequence (whole entry): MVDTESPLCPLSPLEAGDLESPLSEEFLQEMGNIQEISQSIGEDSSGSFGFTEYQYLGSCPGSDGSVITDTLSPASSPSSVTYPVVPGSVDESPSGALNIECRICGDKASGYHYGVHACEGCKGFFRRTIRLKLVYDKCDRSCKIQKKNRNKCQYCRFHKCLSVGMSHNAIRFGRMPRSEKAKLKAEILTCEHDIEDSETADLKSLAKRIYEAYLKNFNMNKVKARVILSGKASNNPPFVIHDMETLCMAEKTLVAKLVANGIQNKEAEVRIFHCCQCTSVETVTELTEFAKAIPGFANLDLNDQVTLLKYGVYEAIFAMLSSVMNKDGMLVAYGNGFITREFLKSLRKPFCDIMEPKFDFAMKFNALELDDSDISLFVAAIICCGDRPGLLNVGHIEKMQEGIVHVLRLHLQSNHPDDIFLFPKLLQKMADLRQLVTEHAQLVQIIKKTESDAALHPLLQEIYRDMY
Method in brief: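 MCF-7 cells grown overnight in phenol red-free DMEM with 5% charcoal-treated FBS. Transfected with DOTAP liposomes carrying human ACO PPRE-luciferase reporter, wild-type hPPARalpha and full-length TIF2. Ligand or DMSO added 4 h after transfection, with medium topped up with charcoal-treated FBS. Cells lysed 16 h later. Luciferase normalized to protein, relative to DMSO-treated cells without overexpression; mean ± SD, n = 3-6.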

[2] = biological target: T2, Peroxisome proliferator-activated receptor alpha (Homo sapiens, UniProt Q07869); experiment: Activation of human PPARalpha by GST pull down assay
T2 sequence (Q07869 whole entry): T1 sequence (whole entry)
Method in brief: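 GST or GST-TIF2 Sepharose beads, pre-blocked with 1 µg/µl BSA, incubated with 20 ng in vitro translated [35S]-labeled PPARalpha with or without compound. Unbound translated protein washed off with immunoprecipitation buffer, then bound receptor detected.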

Rattus norvegicus [3] = experiment: Reduction in food intake in obese Zucker rat at 1 mg/kg, ip after 11 days; format: functional, organism-based; parameters: dose 1 mg/kg
Method in brief: (§1)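 Genetically obese Zucker (fa/fa) rats, free-feeding, given 1 mg/kg i.p. daily for 11 days at dark-period onset, in Tween 80/saline. Cumulative relative weight gain (g/kg body weight, from day 1) and food intake compared with vehicle; means ± SEM, n = 3-6, ANOVA.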

Rattus norvegicus [4] = experiment: Reduction in body weight gain in obese Zucker rat at 1 mg/kg, ip after 11 days; format: functional, organism-based; parameters: dose 1 mg/kg; method in brief: as §1
Rattus norvegicus [5] = experiment: Reduction in body weight of Wistar rat at 1 mg/kg, ip after 8 days; format: functional, organism-based; parameters: dose 1 mg/kg
Method in brief: (§2)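 Normal Wistar rats, free-feeding, dosed 1 mg/kg i.p. daily for 8 days at dark-period onset. Compound suspended in Tween 80/saline. Body weight and plasma triglycerides compared with vehicle-treated rats; means ± SEM, n = 3-6, ANOVA.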

Rattus norvegicus [6] = experiment: Reduction in plasma triglycerides in Wistar rat at 1 mg/kg, ip after 8 days; format: functional, organism-based; parameters: dose 1 mg/kg; method in brief: as §2
Rattus norvegicus [7] = experiment: Reduction in food intake in Wistar rat at 0.03 to 3 mg/kg, ip

| Structure (SMILES) | Activity [1] | EC50 [2] | also measured |
| --- | --- | --- | --- |
| Cc1cccc(Nc2cc(Cl)nc(SCC(=O)O)n2)c1C | Active | – | – |
| CCCCCCCCCCCCCCCCCCNS(=O)(=O)NCCC | Active | 0.1 µM | Activity (Rattus norvegicus [3]): Active; Activity (Rattus norvegicus [4]): Active; Activity (Rattus norvegicus [5]): Active; Activity (Rattus norvegicus [6]): Active |
| CCCCCCCC/C=C\CCCCCCCCNS(=O)(=O)NCCC | – | 11 µM | – |
| CCCCCCCCCCCCCCCCNS(=O)(=O)NCCC | – | 21 µM | – |

Now from value to compound, other results behind:

| Activity [1] | EC50 [2] | Structure (SMILES) | also measured |
| --- | --- | --- | --- |
| – | > 10000 µM | CCCCCCCCCCCCCCCCNS(N)(=O)=O | – |
| inactive | > 10000 µM | CCCCCCCCCCCCCCCCCCNS(N)(=O)=O | Activity (Rattus norvegicus [7]): Active |
| – | 0.524 µM | CCCCCCCC/C=C\CCCCCCCCNS(N)(=O)=O | – |
| Active | 0.11 µM | CCCCCCCC/C=C\CCCCCCCC(=O)NCCO [OLEOYLETHANOLAMIDE] | – |
